Measured values from ChEMBL document CHEMBL1124988, “Synthesis and antimicrobial and cytotoxic activities of pyrrole-containing analogues of trichostatin A” (J Med Chem, 1990).
Converted amounts (≈) assume the structure as drawn.

What was measured:
unidentified adenovirus = experiment: Effective dose required for antiviral activity against adeno virus; assay type: functional; settings: read-out: ED50 (the source's name)
Outline: (§1)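 Plaque-reduction assay in Vero cells. Dose-response lines were drawn by linear regression, and ED50 is the concentration giving 50% fewer plaques than untreated, virus-infected controls.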

[1] = tested on: African swine fever virus; experiment: Effective dose required for antiviral activity against ASFV virus; assay type: functional; settings: read-out: ED50 (the source's name)
Human alphaherpesvirus 1 = experiment: Effective dose required for antiviral activity against HSV-1 virus; assay type: functional; settings: read-out: ED50 (the source's name); outline: as §1
[2] = tested on: Vesicular stomatitis virus; experiment: Effective dose required for antiviral activity against VSV virus; assay type: functional; settings: read-out: ED50 (the source's name)
Vero = experiment: Maximum nontoxic dose that allow exponential cell growth for three cell cycles; assay type: functional, Chlorocebus sabaeus
Outline: (§2)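 Exponentially growing Vero cells were exposed to a range of compound concentrations for three cell cycles (3 days) at 37 °C in 5% CO2. Viable cells were counted by hemocytometer in duplicate samples. MNTD is the highest concentration still allowing exponential growth. TD50 is the concentration halving cell number versus untreated controls.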

[3] = Toxic dose that reduced by 50% the number of cells with respect to untreated controls.; assay type: toxicity, cell-based; settings: chlorocebus sabaeus, Vero cells; read-out: TD50 (the source's name); outline: as §2
Vaccinia virus = experiment: Effective dose required for antiviral activity against Vaccinia virus; assay type: functional; settings: Orthopoxvirus vaccinia; read-out: ED50 (the source's name)

SMILES | EC50 (unidentified adenovirus) [µg/mL] | EC50 [1] [µg/mL] | EC50 (Human alphaherpesvirus 1) [µg/mL] | EC50 [2] [µg/mL] | MNTD (Vero) [µg/mL] | CC50 [3] [µg/mL] | EC50 (Vaccinia virus) [µg/mL]
CCOC(=O)/C=C/c1cc(C(=O)c2ccc(F)cc2)cn1C | 50 (≈ 166 µM) | 10 (≈ 33.2 µM) | 10 (≈ 33.2 µM) | 50 (≈ 166 µM) | 4 | 15 (≈ 49.8 µM) | 10 (≈ 33.2 µM)
Cn1cc(C(=O)c2ccccc2)cc1/C=C/C(=O)NO | > 30 | > 30 | > 30 | > 30 | 15 | 30 (≈ 111 µM) | > 30
Cn1cc(C(=O)c2ccc([N+](=O)[O-])cc2)cc1/C=C/C(=O)NO | 25 (≈ 79.3 µM) | 25 (≈ 79.3 µM) | 15 (≈ 47.6 µM) | > 50 | 15 | 30 (≈ 95.2 µM) | 15 (≈ 47.6 µM)
CCOC(=O)/C=C/c1cc(C(=O)c2ccc(OC)cc2)cn1C | 4 (≈ 12.8 µM) | 8 (≈ 25.5 µM) | 15 (≈ 47.9 µM) | 15 (≈ 47.9 µM) | 8 | 15 (≈ 47.9 µM) | 20 (≈ 63.8 µM)
CN(C)c1ccc(C(=O)c2cc(/C=C/C(=O)O)n(C)c2)cc1 | 125 (≈ 419 µM) | > 250 | > 250 | > 500 | 125 | > 250 | > 250
Cn1cc(C(=O)c2ccc(F)cc2)cc1/C=C/C(=O)O | 50 (≈ 183 µM) | 30 (≈ 110 µM) | 60 (≈ 220 µM) | > 50 | 15 | 60 (≈ 220 µM) | 100 (≈ 366 µM)
CCOC(=O)/C=C/c1cc(C(=O)c2ccc(Cl)cc2)cn1C | 30 (≈ 94.4 µM) | > 500 | 350 (≈ 1100 µM) | > 1000 | 250 | 500 (≈ 1570 µM) | 500 (≈ 1570 µM)
Cn1cc(C(=O)c2ccc(F)cc2)cc1/C=C/C(=O)NO | > 50 | 12 (≈ 41.6 µM) | 10 (≈ 34.7 µM) | > 50 | 8 | 15 (≈ 52 µM) | 15 (≈ 52 µM)
Cn1cc(C(=O)c2ccc(Cl)cc2)cc1/C=C/C(=O)NO | 15 (≈ 49.2 µM) | 20 (≈ 65.6 µM) | 30 (≈ 98.4 µM) | > 30 | 15 | 30 (≈ 98.4 µM) | 30 (≈ 98.4 µM)
CCOC(=O)/C=C/c1cc(C(=O)c2ccc([N+](=O)[O-])cc2)cn1C | – | 60 (≈ 183 µM) | 125 (≈ 381 µM) | – | 2 | 8 (≈ 24.4 µM) | 60 (≈ 183 µM)
CCOC(=O)/C=C/c1cc(C(=O)c2ccccc2)cn1C | 30 (≈ 106 µM) | 30 (≈ 106 µM) | 30 (≈ 106 µM) | 30 (≈ 106 µM) | 2 | 4 (≈ 14.1 µM) | 30 (≈ 106 µM)
Cc1ccc(C(=O)c2ccn(/C=C/C(=O)O)c2)cc1 | 60 (≈ 235 µM) | 8 (≈ 31.3 µM) | 100 (≈ 392 µM) | > 125 | 30 | 125 (≈ 490 µM) | 100 (≈ 392 µM)
Cn1cc(C(=O)c2ccc(-n3ccnc3)cc2)cc1/C=C/C(=O)O | 250 (≈ 778 µM) | 250 (≈ 778 µM) | > 250 | 250 (≈ 778 µM) | 125 | > 250 | > 250
Cn1cc(C(=O)c2ccc(N)cc2)cc1/C=C/C(=O)O | 1000 (≈ 3700 µM) | 250 (≈ 925 µM) | > 1000 | > 1000 | >1000 | > 1000 | 1000 (≈ 3700 µM)
COc1ccc(C(=O)c2cc(/C=C/C(=O)O)n(C)c2)cc1 | 250 (≈ 876 µM) | 350 (≈ 1230 µM) | > 500 | 1000 (≈ 3510 µM) | 500 | > 500 | 500 (≈ 1750 µM)
Cn1cc(C(=O)c2ccc([N+](=O)[O-])cc2)cc1/C=C/C(=O)O | 50 (≈ 167 µM) | 50 (≈ 167 µM) | 50 (≈ 167 µM) | > 100 | 15 | 60 (≈ 200 µM) | 15 (≈ 50 µM)
Cn1cc(C(=O)c2ccccc2)cc1/C=C/C(=O)O | 250 (≈ 979 µM) | 250 (≈ 979 µM) | > 500 | 500 (≈ 1960 µM) | 250 | > 250 | > 500
CCOC(=O)/C=C/c1cc(C(=O)c2ccc(N(C)C)cc2)cn1C | 15 (≈ 46 µM) | 8 (≈ 24.5 µM) | 15 (≈ 46 µM) | 8 (≈ 24.5 µM) | 2 | 4 (≈ 12.3 µM) | 15 (≈ 46 µM)
CCOC(=O)/C=C/c1cc(C(=O)c2ccc(-n3ccnc3)cc2)cn1C | 15 (≈ 42.9 µM) | 30 (≈ 85.9 µM) | 500 (≈ 1430 µM) | 500 (≈ 1430 µM) | 15 | 30 (≈ 85.9 µM) | > 500
Cn1cc(C(=O)c2ccc(Cl)cc2)cc1/C=C/C(=O)O | > 500 | > 250 | 500 (≈ 1730 µM) | 250 (≈ 863 µM) | 30 | 125 (≈ 431 µM) | 100 (≈ 345 µM)
Nc1nc2c(ncn2COCCO)c(=O)[nH]1 [ACYCLOVIR] | – | 40 (≈ 178 µM) | 0.02 (≈ 0.0888 µM) | > 40 | 40 | 240 (≈ 1070 µM) | > 110
Nc1ncnc2c1ncn2[C@@H]1O[C@H](CO)[C@@H](O)[C@@H]1O [VIDARABINE] | – | 40 (≈ 150 µM) | 10 (≈ 37.4 µM) | > 10 | 6 | 10 (≈ 37.4 µM) | 16 (≈ 59.9 µM)
